# What was measured:
# Type in all cases: functional
# Escherichia coli [1] = test: Antibacterial activity against beta-lactamase-positive ESBL-negative Escherichia coli E430 assessed as mutant prevention concentration after overnight incubation
# Procedure, shortened: (§1)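 Overnight growth on blood trypticase soy agar (35°C, air) was resuspended in 0.9% saline and counted on drug-free Mueller-Hinton agar. […] Colonies were retested by agar dilution to confirm mutants. MPC was the lowest concentration preventing resistant-mutant growth.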
# Pseudomonas aeruginosa [2] = test: Antibacterial activity against Pseudomonas aeruginosa P363 assessed as mutant prevention concentration after overnight incubation
# Escherichia coli [3] = test: Antibacterial activity against beta-lactamase-positive ESBL-positive Escherichia coli E456 assessed as mutant prevention concentration after overnight incubation; procedure, shortened: as §1
# Escherichia coli [4] = test: Antibacterial activity against beta-lactamase-positive ESBL-positive Escherichia coli E465 incubated up to 7 days by agar dilution method; details: E465, 168 h
# Procedure, shortened: (§2)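 MIC by CLSI agar dilution, with quality-control strains in each run. Beta-lactamase status was set by 30 μg cefazolin Kirby-Bauer disk diffusion. ESBL status was set by cefotaxime and ceftazidime disks (30 μg) with and without clavulanic acid (10 μg).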
# Acinetobacter baumannii [5] = test: Antibacterial activity against Acinetobacter baumannii A928 assessed as mutant prevention concentration after overnight incubation
# Klebsiella pneumoniae [6] = test: Antibacterial activity against beta-lactamase-positive ESBL-positive Klebsiella pneumoniae E475 assessed as mutant prevention concentration after overnight incubation; procedure, shortened: as §1
# Escherichia coli [7] = test: Antibacterial activity against beta-lactamase-positive ESBL-negative Escherichia coli E412 assessed as mutant prevention concentration after overnight incubation; procedure, shortened: as §1
# Klebsiella pneumoniae [8] = test: Antibacterial activity against beta-lactamase-negative Klebsiella pneumoniae E419 incubated up to 7 days by agar dilution method; details: E419, 168 h
# Klebsiella pneumoniae [9] = test: Antibacterial activity against beta-lactamase-positive ESBL-negative Klebsiella pneumoniae E507 assessed as mutant prevention concentration after overnight incubation; procedure, shortened: as §1
# Klebsiella pneumoniae [10] = test: Antibacterial activity against beta-lactamase-positive ESBL-negative Klebsiella pneumoniae E479 assessed as mutant prevention concentration after overnight incubation; procedure, shortened: as §1
# Klebsiella pneumoniae [11] = test: Antibacterial activity against beta-lactamase-negative Klebsiella pneumoniae E420 assessed as mutant prevention concentration after overnight incubation; procedure, shortened: as §1
# Escherichia coli [12] = test: Antibacterial activity against beta-lactamase-negative Escherichia coli E424 […] by agar dilution method
# Escherichia coli [13] = test: Antibacterial activity against beta-lactamase-negative Escherichia coli E350 […] by agar dilution method
# Acinetobacter baumannii [14] = test: Antibacterial activity against Acinetobacter baumannii A891 assessed as mutant prevention concentration after overnight incubation
# Escherichia coli [15] = test: Antibacterial activity against beta-lactamase-positive ESBL-positive Escherichia coli E450 incubated up to 7 days by agar dilution method; details: E450, 168 h; procedure, shortened: as §2
# Klebsiella pneumoniae [16] = test: Antibacterial activity against beta-lactamase-negative Klebsiella pneumoniae E420 incubated up to 7 days by agar dilution method; details: E420, 168 h; procedure, shortened: as §2
# Pseudomonas aeruginosa [17] = test: Antibacterial activity against Pseudomonas aeruginosa P369 assessed as mutant prevention concentration after overnight incubation
# Klebsiella pneumoniae [18] = test: Antibacterial activity against beta-lactamase-positive ESBL-negative Klebsiella pneumoniae E479 incubated up to 7 days by agar dilution method; details: E479, 168 h
# Procedure, shortened: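 MPC determination: overnight cultures on blood trypticase soy agar at 35°C in air were resuspended in 0.9% saline, and CFU were counted on drug-free Mueller-Hinton agar. […] Growth was retested by agar dilution to confirm mutants. MPC was the lowest concentration preventing resistant-mutant growth.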
# Escherichia coli [19] = test: Antibacterial activity against beta-lactamase-positive ESBL-negative Escherichia coli E437 assessed as mutant prevention concentration after overnight incubation; procedure, shortened: as §1
# Klebsiella pneumoniae [20] = test: Antibacterial activity against beta-lactamase-positive ESBL-positive Klebsiella pneumoniae E478 incubated up to 7 days by agar dilution method; details: E478, 168 h
# Klebsiella pneumoniae [21] = test: Antibacterial activity against beta-lactamase-positive ESBL-negative Klebsiella pneumoniae E509 assessed as mutant prevention concentration after overnight incubation; procedure, shortened: as §1
# Klebsiella pneumoniae [22] = test: Antibacterial activity against beta-lactamase-negative Klebsiella pneumoniae E361 assessed as mutant prevention concentration after overnight incubation
# Klebsiella pneumoniae [23] = test: Antibacterial activity against beta-lactamase-negative Klebsiella pneumoniae E417 incubated up to 7 days by agar dilution method; details: E417, 168 h; procedure, shortened: as §2
# Pseudomonas aeruginosa [24] = test: Antibacterial activity against Pseudomonas aeruginosa P319 assessed as mutant prevention concentration after overnight incubation
# Acinetobacter baumannii [25] = test: Antibacterial activity against Acinetobacter baumannii A912 assessed as mutant prevention concentration after overnight incubation
# Escherichia coli [26] = test: Antibacterial activity against beta-lactamase-negative Escherichia coli E409 […] by agar dilution method
# Escherichia coli [27] = test: Antibacterial activity against beta-lactamase-negative Escherichia coli E344 assessed as mutant prevention concentration after overnight incubation
# Escherichia coli [28] = test: Antibacterial activity against beta-lactamase-positive ESBL-positive Escherichia coli E446 assessed as mutant prevention concentration after overnight incubation; procedure, shortened: as §1
# Klebsiella pneumoniae [29] = test: Antibacterial activity against beta-lactamase-positive ESBL-negative Klebsiella pneumoniae E474 incubated up to 7 days by agar dilution method; details: E474, 168 h
# Escherichia coli [30] = test: Antibacterial activity against beta-lactamase-positive ESBL-positive Escherichia coli E450 assessed as mutant prevention concentration after overnight incubation; procedure, shortened: as §1
# Acinetobacter baumannii [31] = test: Antibacterial activity against Acinetobacter baumannii A890 assessed as mutant prevention concentration after overnight incubation
# Acinetobacter baumannii [32] = test: Antibacterial activity against Acinetobacter baumannii A901 assessed as mutant prevention concentration after overnight incubation
# Pseudomonas aeruginosa [33] = test: Antibacterial activity against Pseudomonas aeruginosa P373 assessed as mutant prevention concentration after overnight incubation
# Klebsiella pneumoniae [34] = test: Antibacterial activity against beta-lactamase-positive ESBL-negative Klebsiella pneumoniae E473 incubated up to 7 days by agar dilution method; details: E473, 168 h
# Klebsiella pneumoniae [35] = test: Antibacterial activity against beta-lactamase-negative Klebsiella pneumoniae E357 incubated up to 7 days by agar dilution method; details: E357, 168 h
# Escherichia coli [36] = test: Antibacterial activity against beta-lactamase-positive ESBL-positive Escherichia coli E456 incubated up to 7 days by agar dilution method; details: E456, 168 h; procedure, shortened: as §2
# Klebsiella pneumoniae [37] = test: Antibacterial activity against beta-lactamase-negative Klebsiella pneumoniae E358 incubated up to 7 days by agar dilution method; details: E358, 168 h
# Klebsiella pneumoniae [38] = test: Antibacterial activity against beta-lactamase-positive ESBL-positive Klebsiella pneumoniae E476 incubated up to 7 days by agar dilution method; details: E476, 168 h
# Klebsiella pneumoniae [39] = test: Antibacterial activity against beta-lactamase-negative Klebsiella pneumoniae E359 incubated up to 7 days by agar dilution method; details: E359, 168 h
# Pseudomonas aeruginosa [40] = test: Antibacterial activity against Pseudomonas aeruginosa P356 assessed as mutant prevention concentration after overnight incubation
# Escherichia coli [41] = test: Antibacterial activity against beta-lactamase-positive ESBL-positive Escherichia coli E460 incubated up to 7 days by agar dilution method; details: E460, 168 h; procedure, shortened: as §2
# Escherichia coli [42] = test: Antibacterial activity against beta-lactamase-positive ESBL-positive Escherichia coli E458 incubated up to 7 days by agar dilution method; details: E458, 168 h; procedure, shortened: as §2
# Klebsiella pneumoniae [43] = test: Antibacterial activity against beta-lactamase-positive ESBL-negative Klebsiella pneumoniae E480 incubated up to 7 days by agar dilution method; details: E480, 168 h
# Pseudomonas aeruginosa [44] = test: Antibacterial activity against Pseudomonas aeruginosa P335 assessed as mutant prevention concentration after overnight incubation
compound,measurement,setting,value
C[C@@H](O)[C@H]1C(=O)N2C(C(=O)O)=C(S[C@@H]3CN[C@H](C(=O)N(C)C)C3)[C@H](C)[C@H]12 [MEROPENEM],MPC,Escherichia coli [1],0.125 µg/mL
same,MPC,Pseudomonas aeruginosa [2],>8 µg/mL
same,MPC,Escherichia coli [3],0.125 µg/mL
same,MIC,Escherichia coli [4],0.06 µg/mL
same,MPC,Acinetobacter baumannii [5],4 µg/mL
same,MPC,Klebsiella pneumoniae [6],32 µg/mL
same,MPC,Escherichia coli [7],0.25 µg/mL
same,MIC,Klebsiella pneumoniae [8],0.06 µg/mL
same,MPC,Klebsiella pneumoniae [9],>64 µg/mL
same,MPC,Klebsiella pneumoniae [10],32 µg/mL
same,MPC,Klebsiella pneumoniae [11],0.06 µg/mL
same,MIC,Escherichia coli [12],0.03 µg/mL
same,MIC,Escherichia coli [13],0.03 µg/mL
same,MPC,Acinetobacter baumannii [14],2 µg/mL
same,MIC,Escherichia coli [15],0.03 µg/mL
same,MIC,Klebsiella pneumoniae [16],0.03 µg/mL
same,MPC,Pseudomonas aeruginosa [17],>4 µg/mL
same,MIC,Klebsiella pneumoniae [18],8 µg/mL
same,MPC,Escherichia coli [19],0.125 µg/mL
same,MIC,Klebsiella pneumoniae [20],2 µg/mL
same,MPC,Klebsiella pneumoniae [21],>64 µg/mL
same,MPC,Klebsiella pneumoniae [22],0.125 µg/mL
same,MIC,Klebsiella pneumoniae [23],0.06 µg/mL
same,MPC,Pseudomonas aeruginosa [24],8 µg/mL
same,MPC,Acinetobacter baumannii [25],4 µg/mL
same,MIC,Escherichia coli [26],0.03 µg/mL
same,MPC,Escherichia coli [27],0.03 µg/mL
same,MPC,Escherichia coli [28],0.125 µg/mL
same,MIC,Klebsiella pneumoniae [29],4 µg/mL
same,MPC,Escherichia coli [30],0.06 µg/mL
same,MPC,Acinetobacter baumannii [31],1 µg/mL
same,MPC,Acinetobacter baumannii [32],8 µg/mL
same,MPC,Pseudomonas aeruginosa [33],>8 µg/mL
same,MIC,Klebsiella pneumoniae [34],2 µg/mL
same,MIC,Klebsiella pneumoniae [35],0.03 µg/mL
same,MIC,Escherichia coli [36],0.03 µg/mL
same,MIC,Klebsiella pneumoniae [37],0.03 µg/mL
same,MIC,Klebsiella pneumoniae [38],4 µg/mL
same,MIC,Klebsiella pneumoniae [39],0.06 µg/mL
same,MPC,Pseudomonas aeruginosa [40],>4 µg/mL
same,MIC,Escherichia coli [41],0.03 µg/mL
same,MIC,Escherichia coli [42],0.03 µg/mL
same,MIC,Klebsiella pneumoniae [43],2 µg/mL
same,MPC,Pseudomonas aeruginosa [44],32 µg/mL
C[C@@H](O)[C@H]1C(=O)N2C(C(=O)O)=C(S[C@@H]3CN[C@H](C(=O)Nc4cccc(C(=O)O)c4)C3)[C@H](C)[C@H]12,MPC,Escherichia coli [1],>0.5 µg/mL
same,MPC,Escherichia coli [3],2 µg/mL
same,MIC,Escherichia coli [4],0.25 µg/mL
same,MPC,Klebsiella pneumoniae [6],16 µg/mL
same,MPC,Escherichia coli [7],1 µg/mL
same,MIC,Klebsiella pneumoniae [8],0.016 µg/mL
same,MPC,Klebsiella pneumoniae [9],64 µg/mL
same,MPC,Klebsiella pneumoniae [10],64 µg/mL
same,MPC,Klebsiella pneumoniae [11],0.03 µg/mL
same,MIC,Escherichia coli [12],0.016 µg/mL
same,MIC,Escherichia coli [13],0.016 µg/mL
same,MIC,Escherichia coli [15],0.03 µg/mL
same,MIC,Klebsiella pneumoniae [16],0.008 µg/mL
same,MIC,Klebsiella pneumoniae [18],8 µg/mL
same,MPC,Escherichia coli [19],0.125 µg/mL
same,MIC,Klebsiella pneumoniae [20],8 µg/mL
same,MPC,Klebsiella pneumoniae [21],64 µg/mL
same,MPC,Klebsiella pneumoniae [22],0.06 µg/mL
same,MIC,Klebsiella pneumoniae [23],0.008 µg/mL
same,MIC,Escherichia coli [26],0.016 µg/mL
same,MPC,Escherichia coli [27],0.03 µg/mL
same,MPC,Escherichia coli [28],1 µg/mL
same,MIC,Klebsiella pneumoniae [29],4 µg/mL
same,MPC,Escherichia coli [30],1 µg/mL
same,MIC,Klebsiella pneumoniae [34],8 µg/mL
same,MIC,Klebsiella pneumoniae [35],0.008 µg/mL
same,MIC,Escherichia coli [36],0.125 µg/mL
same,MIC,Klebsiella pneumoniae [37],0.008 µg/mL
same,MIC,Klebsiella pneumoniae [38],8 µg/mL
same,MIC,Klebsiella pneumoniae [39],0.016 µg/mL
same,MIC,Escherichia coli [41],0.125 µg/mL
same,MIC,Escherichia coli [42],0.03 µg/mL
same,MIC,Klebsiella pneumoniae [43],8 µg/mL
